Activity and EC50 data for 15 compounds are collected here from ChEMBL document CHEMBL3045158, “Synthesis and antiviral activities of chiral thiourea derivatives containing an alpha-aminophosphonate moiety” (J Agric Food Chem, 2009).

Test [1] has as its system Tobacco mosaic virus. Kind of test: Antiviral activity against Tobacco mosaic virus (TMV) in compound treated Nicotiana tabacum L.leaves assessed as curative effect from local lesions at 500 ug/ml measured after 3 to 4 days. The format is functional.
Test [2] deals with Tobacco mosaic virus. Kind of test: Antiviral activity against Tobacco mosaic virus (TMV) in compound treated Nicotiana tabacum L.leaves assessed as protective effect from local lesions at 500 ug/ml measured after 3 to 4 days. The format is functional. Put shortly:
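Half-leaf test on same-age N. tabacum L. leaves: compound solution smeared on the left half, solvent on the right as control. Leaves were inoculated 12 h later by brush with TMV at 6 × 10-3 mg/mL on silicon carbide-dusted leaves, then rinsed with water. Local lesions were counted 3–4 days later, three repetitions. Inhibition % = (control lesions − treated lesions)/control lesions × 100.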

The test system of test [3] is Tobacco mosaic virus. Kind of test: Antiviral activity against Tobacco mosaic virus (TMV) in compound treated Nicotiana tabacum L.leaves assessed as curative effect at 250 ug/ml. In kind it is functional.
Test [4] has as its system Tobacco mosaic virus. Kind of test: Antiviral activity against Tobacco mosaic virus (TMV) in compound treated Nicotiana tabacum L.leaves assessed as curative effect at 125 ug/ml. In kind it is functional.
In test [5] the test system is Tobacco mosaic virus. Kind of test: Antiviral activity against Tobacco mosaic virus (TMV) in compound treated Nicotiana tabacum L.leaves assessed as curative effect at 500 ug/ml. In kind it is functional.
Test [6] has as its system Tobacco mosaic virus. Kind of test: Antiviral activity against Tobacco mosaic virus (TMV) in compound treated Nicotiana tabacum L.leaves assessed as curative effect. The format is functional, organism-based.

Values after ≈ are worked out from the molar mass of the structure shown.

One may read the EC50 as the midpoint of the concentration-response curve.

In the case of `CC(C)OP(=O)(OC(C)C)C(NC(=S)N[C@H](C)C1CCCCC1)c1ccccc1` (stereo not given in full), the Activity amounted to 34.6% in the test with Tobacco mosaic virus [1] and 33.7% in the test on Tobacco mosaic virus [2].
Regarding `CCCCOP(=O)(OCCCC)C(NC(=S)N[C@@H](C)C1CCCCC1)c1ccccc1` (stereo not given in full), the Activity with Tobacco mosaic virus [1] is reported as 50.4%; in the test on Tobacco mosaic virus [2], 36.3%; in the test with Tobacco mosaic virus [3], 37.2%; in the test on Tobacco mosaic virus [4] it was 32.9%; in the test on Tobacco mosaic virus [5], 50.4%. In addition, the EC50 in the test on Tobacco mosaic virus [6] was 379 µg/mL (≈ 809 µM).
In the case of `CCCCOP(=O)(OCCCC)C(NC(=S)N[C@H](C)C1CCCCC1)c1ccccc1` (stereo not given in full), the values for the Activity in the test on Tobacco mosaic virus [1] and in the test with Tobacco mosaic virus [2] were 34.6% and 33.7%, respectively.
For `CCOP(=O)(OCC)C(NC(=S)N[C@@H](C)c1ccccc1)c1ccccc1` (stereo not given in full) the same measures were 41.8% and 37.6%.
Turning to `CCOP(=O)(OCC)C(NC(=S)N[C@H](C)c1ccccc1)c1ccccc1` (stereo not given in full), the values for the Activity in the test on Tobacco mosaic virus [1] and in the test with Tobacco mosaic virus [2] were 45.2% and 42.6%, respectively.
Take `CCOP(=O)(OCC)C(NC(=S)N[C@@H](C)C1CCCCC1)c1ccccc1` (stereo not given in full): the Activity is reported as 36.3% in the test with Tobacco mosaic virus [1] and 36.4% in the test on Tobacco mosaic virus [2].
For `CCOP(=O)(OCC)C(NC(=S)N[C@H](C)C1CCCCC1)c1ccccc1` (stereo not given in full), in that order: 40.1% and 33.1%.
On to `CCCOP(=O)(OCCC)C(NC(=S)N[C@@H](C)c1ccccc1)c1ccccc1` (stereo not given in full), for which the Activity turned out to be 50.5% in the test on Tobacco mosaic virus [1]; 42.7% with Tobacco mosaic virus [2]; 37.7% in the test on Tobacco mosaic virus [3]; 30.9% in the test on Tobacco mosaic virus [4]; 50.5% with Tobacco mosaic virus [5]. In addition, the EC50 with Tobacco mosaic virus [6] was 400 µg/mL (≈ 920 µM).
Turning to `CCCOP(=O)(OCCC)C(NC(=S)N[C@H](C)c1ccccc1)c1ccccc1` (stereo not given in full), the results for the Activity in the test with Tobacco mosaic virus [1] and with Tobacco mosaic virus [2] were 41.9% and 45.9%, respectively.
With `CCCOP(=O)(OCCC)C(NC(=S)N[C@@H](C)C1CCCCC1)c1ccccc1` (stereo not given in full), the Activity in the test on Tobacco mosaic virus [1] is listed as 54.3%; with Tobacco mosaic virus [2] it was 30.9%; in the test with Tobacco mosaic virus [3] it was 49%; with Tobacco mosaic virus [4] it was 39.1%; with Tobacco mosaic virus [5] it was 54.8%. Moreover, the EC50 with Tobacco mosaic virus [6] stood at 240 µg/mL (≈ 544 µM).
As for `CCCOP(=O)(OCCC)C(NC(=S)N[C@H](C)C1CCCCC1)c1ccccc1` (stereo not given in full), the values for the Activity in the test with Tobacco mosaic virus [1] and with Tobacco mosaic virus [2] were 40.7% and 37.9%, respectively.
For `CC(C)OP(=O)(OC(C)C)C(NC(=S)N[C@@H](C)c1ccccc1)c1ccccc1` (stereo not given in full), the values for the Activity in the test with Tobacco mosaic virus [1] and with Tobacco mosaic virus [2] were 36.8% and 36.9%, respectively.
For `CC(C)OP(=O)(OC(C)C)C(NC(=S)N[C@H](C)c1ccccc1)c1ccccc1` (stereo not given in full) the same measures were 34.5% and 46.3%.
On to `CC(C)OP(=O)(OC(C)C)C(NC(=S)N[C@@H](C)C1CCCCC1)c1ccccc1` (stereo not given in full), for which the Activity in the test on Tobacco mosaic virus [1] turned out to be 50.4%; in the test with Tobacco mosaic virus [2], 36.3%; in the test on Tobacco mosaic virus [3], 36.7%; in the test on Tobacco mosaic virus [4] it was 29%; with Tobacco mosaic virus [5], 50.4%. The EC50 in the test on Tobacco mosaic virus [6] is 413 µg/mL (≈ 938 µM).
Turning to `CNCC(=O)N[C@@H](CO)C(=O)N[C@H]1[C@H](O)[C@@H](O)[C@H](n2ccc(N)nc2=O)O[C@@H]1C(N)=O` [NINGNANMYCIN], the Activity is on record as 56.2% in the test with Tobacco mosaic virus [1]; 60.6% with Tobacco mosaic virus [2]; 50.7% in the test on Tobacco mosaic virus [3]; 41.9% in the test on Tobacco mosaic virus [4]; 56.2% in the test on Tobacco mosaic virus [5]. For the same compound, the EC50 in the test with Tobacco mosaic virus [6] came to 227 µg/mL (≈ 512 µM).
